Series [1] concerns the target T1, Glucocorticoid receptor (Homo sapiens, UniProt P04150).
T1 sequence (P04150 whole entry): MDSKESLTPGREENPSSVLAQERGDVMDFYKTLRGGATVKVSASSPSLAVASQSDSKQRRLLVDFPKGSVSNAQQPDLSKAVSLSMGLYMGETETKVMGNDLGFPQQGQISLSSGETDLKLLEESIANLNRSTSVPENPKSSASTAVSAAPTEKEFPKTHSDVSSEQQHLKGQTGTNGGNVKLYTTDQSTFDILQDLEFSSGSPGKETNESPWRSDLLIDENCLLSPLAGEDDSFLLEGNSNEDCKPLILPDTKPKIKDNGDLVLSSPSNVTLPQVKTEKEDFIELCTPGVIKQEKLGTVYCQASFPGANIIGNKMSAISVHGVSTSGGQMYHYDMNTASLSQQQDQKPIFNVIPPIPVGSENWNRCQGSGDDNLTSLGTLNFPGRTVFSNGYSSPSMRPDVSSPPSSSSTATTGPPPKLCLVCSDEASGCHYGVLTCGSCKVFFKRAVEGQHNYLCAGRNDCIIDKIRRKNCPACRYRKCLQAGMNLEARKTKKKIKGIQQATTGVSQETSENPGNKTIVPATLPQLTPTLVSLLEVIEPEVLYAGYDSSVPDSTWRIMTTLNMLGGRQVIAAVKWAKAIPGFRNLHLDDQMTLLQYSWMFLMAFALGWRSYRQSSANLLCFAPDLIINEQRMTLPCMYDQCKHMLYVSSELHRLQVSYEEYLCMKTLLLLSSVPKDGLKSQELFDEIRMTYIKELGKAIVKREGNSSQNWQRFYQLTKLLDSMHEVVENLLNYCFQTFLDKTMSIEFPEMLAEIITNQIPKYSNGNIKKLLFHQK
The series is described as follows: Antagonist activity at glucocorticoid receptor in human HepG2 cells assessed as inhibition of glucocorticoid-induced TAT activity after 24 hrs. The series is classed as cell-based.

Series [2] addresses T1, Glucocorticoid receptor. The series is described as follows: Binding affinity to human recombinant glucocorticoid receptor by fluorescence polarization assay. (In general: Fluorescence polarisation rises when a labelled molecule tumbles more slowly, as on binding a larger partner.)
A short description of series [3]: Clearance in rat at 1 mg/kg, iv. The series is classed as ADME, organism-based. As to conditions: in vivo. A digest of the protocol:
(§1)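 Rat pharmacokinetics: oral dosing at 5 mg/kg in 10% DMSO in 0.5% aqueous methyl cellulose. Intravenous dosing at 1 mg/kg in 10% DMSO, 45% PEG400 and 45% propylene glycol. Plasma Cmax was taken after the oral dose and clearance after the iv dose, and oral bioavailability was derived.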

A short description of series [4]: Cmax in rat at 5 mg/kg, po. The series is classed as ADME, organism-based. The arrangement: dose 5 mg/kg, route oral. The settings on record: in vivo. Put shortly: as §1
The target of series [5] is T2, hERG (KCNH2) (Homo sapiens, UniProt Q12809). The series is described as follows: Inhibition of human ERG at 10 uM by patch clamp technique. (Patch clamp records ionic current or voltage across a cell membrane.)
T2 sequence (Q12809 whole entry): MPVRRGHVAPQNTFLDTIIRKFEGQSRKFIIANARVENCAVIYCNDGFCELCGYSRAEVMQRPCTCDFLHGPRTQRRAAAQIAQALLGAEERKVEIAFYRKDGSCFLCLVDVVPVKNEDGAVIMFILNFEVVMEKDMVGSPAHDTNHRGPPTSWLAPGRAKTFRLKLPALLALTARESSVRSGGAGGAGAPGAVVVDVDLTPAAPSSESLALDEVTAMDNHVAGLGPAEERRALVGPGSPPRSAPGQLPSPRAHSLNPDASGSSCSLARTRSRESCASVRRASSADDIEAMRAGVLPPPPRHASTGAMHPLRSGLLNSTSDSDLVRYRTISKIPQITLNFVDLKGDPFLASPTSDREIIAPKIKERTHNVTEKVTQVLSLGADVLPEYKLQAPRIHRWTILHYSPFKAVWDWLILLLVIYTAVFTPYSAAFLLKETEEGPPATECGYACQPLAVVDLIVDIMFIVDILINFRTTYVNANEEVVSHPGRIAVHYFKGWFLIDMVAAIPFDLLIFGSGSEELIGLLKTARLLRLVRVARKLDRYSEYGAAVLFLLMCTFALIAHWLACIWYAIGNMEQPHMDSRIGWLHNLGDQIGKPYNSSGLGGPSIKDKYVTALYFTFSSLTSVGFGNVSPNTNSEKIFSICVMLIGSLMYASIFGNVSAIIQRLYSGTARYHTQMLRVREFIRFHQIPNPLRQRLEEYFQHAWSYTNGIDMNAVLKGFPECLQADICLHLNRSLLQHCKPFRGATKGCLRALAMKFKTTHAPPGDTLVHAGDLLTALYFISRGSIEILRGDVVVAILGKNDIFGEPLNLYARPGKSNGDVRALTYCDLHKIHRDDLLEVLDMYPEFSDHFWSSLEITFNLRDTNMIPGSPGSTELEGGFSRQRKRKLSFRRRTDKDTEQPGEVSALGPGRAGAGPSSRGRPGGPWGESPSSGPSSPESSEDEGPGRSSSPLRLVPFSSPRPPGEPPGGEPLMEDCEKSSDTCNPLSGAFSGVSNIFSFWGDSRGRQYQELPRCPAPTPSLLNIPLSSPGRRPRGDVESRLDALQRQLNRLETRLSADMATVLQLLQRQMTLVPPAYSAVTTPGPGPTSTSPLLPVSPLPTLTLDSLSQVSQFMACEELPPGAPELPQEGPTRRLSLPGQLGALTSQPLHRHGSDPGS
The target of series [6] is T2, hERG (KCNH2). Put plainly: Inhibition of human ERG at 1 uM by patch clamp technique.
Series [7] deals with Rattus norvegicus. The series is described as follows: Reduction in cortisone-induced insulin level in rat at 30 mg/kg, po bid. The series is classed as functional, organism-based. Put shortly: (§2)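 Rats received cortisone 30 mg/kg sc once daily for six days. Test agent was given orally twice daily at 30 mg/kg. Glucose and insulin levels were compared with cortisone-only and no-cortisone controls, with mifepristone at the same oral regimen as positive control.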

In series [8] the test system is Rattus norvegicus. Put plainly: Reduction in cortisone-induced glucose level in rat at 30 mg/kg, po bid. The series is classed as functional, organism-based. Put shortly: as §2
The target in series [9] is Voltage-gated inwardly rectifying potassium channel KCNH2 (Homo sapiens, UniProt Q12809). The series is described as follows: Inhibition of human ERG by patch clamp technique.
Chain of Voltage-gated inwardly rectifying potassium channel KCNH2 (Q12809 whole entry): as above
Series [10] concerns Rattus norvegicus. The series is described as follows: Reduction in olanzapine-induced weight gain in rat at 20 mg/kg, po bid administered for 21 days measured from day 4 of compound dosing. The series is classed as functional, organism-based.

pIC50, pKi: −log10 of the molar value. Calls of active or inactive are those of the source. No cut-off for these calls is given here.

As usually defined, the pKi is −log10 of the Ki, conventionally taken in molar units. In general, clearance refers to the rate of elimination divided by the concentration. As a reminder, the Cmax is the peak of the concentration-time curve. A word on the inhibition: it is the relative decrease from the control value, in per cent. The pIC50 is the negative decadic logarithm of the IC50, by convention in mol/L. The low end stands for a large IC50, the high end for a small IC50.

For `O=C(c1cccs1)[C@]12Cc3cnn(-c4ccc(F)cc4)c3C=C1CCN(S(=O)(=O)c1ccc(C(F)(F)F)cc1)C2`, the figures for the pKi at Glucocorticoid receptor [1] and at Glucocorticoid receptor [2] were 7.57 and 9.39, respectively.
In the case of `O=C(c1ccccn1)[C@]12Cc3cnn(-c4ccc(F)cc4)c3C=C1CCN(S(=O)(=O)c1ccc(F)c(C(F)(F)F)c1)C2`, the pKi on Glucocorticoid receptor [1] was 8.01; on Glucocorticoid receptor [2] it was 9.14. The clearance in [3] was 103 mL/min/kg. In addition, in series [4], the peak level (Cmax) was 112 ng/mL. This compound also came in with an inhibition at 10 µM at hERG (KCNH2) [5] of 31%. Besides, at hERG (KCNH2) [6], the inhibition at 1 µM is 16%.
`Cc1cccc(S(=O)(=O)N2CCC3=Cc4c(cnn4-c4ccc(F)cc4)C[C@]3(C(=O)c3ccccn3)C2)c1`: the pKi is 8.17 on Glucocorticoid receptor [1] and 9.85 at Glucocorticoid receptor [2]. In addition, the inhibition at 10 µM against hERG (KCNH2) [5] was found to be 30%. At 1 µM the inhibition on hERG (KCNH2) [6] was 17%.
In the case of `O=C(c1ccccn1)[C@]12Cc3cnn(-c4ccc(F)cc4)c3C=C1CCN(S(=O)(=O)c1cccc(C(F)(F)F)c1)C2`, the negative logarithm of the Ki (pKi) is 7.85 on Glucocorticoid receptor [1] and 10.00 at Glucocorticoid receptor [2]. In addition, the clearance in series [3] is 40 mL/min/kg. The compound also came in with a peak concentration (Cmax) in series [4] of 155 ng/mL.
As for `Cc1ccc(S(=O)(=O)N2CCC3=Cc4c(cnn4-c4ccc(F)cc4)C[C@]3(C(=O)c3ccccn3)C2)cc1`, the figures for the pKi on Glucocorticoid receptor [1] and on Glucocorticoid receptor [2] were 8.35 and 9.66, respectively. This compound also displayed an inhibition at 10 µM against hERG (KCNH2) [5] of 59%. On hERG (KCNH2) [6], this compound displayed an inhibition at 1 µM of 34%.
In the case of `O=C(c1cscn1)[C@]12Cc3cnn(-c4ccc(F)cc4)c3C=C1CCN(S(=O)(=O)c1ccc(C(F)(F)F)cc1)C2`, the pKi is 7.66 on Glucocorticoid receptor [1] and 9.85 on Glucocorticoid receptor [2].
`O=C(c1ccccn1)[C@]12Cc3cnn(-c4ccc(F)cc4)c3C=C1CCN(S(=O)(=O)c1cccc(Cl)c1)C2`: the pKi on Glucocorticoid receptor [1] is 7.96; at Glucocorticoid receptor [2], 9.60. In series [3], this compound returned a clearance of 70 mL/min/kg. In addition, the peak level in series [4] (Cmax) was 112 ng/mL. The same compound gave an inhibition at 10 µM against hERG (KCNH2) [5] of 35%. At hERG (KCNH2) [6], this compound had an inhibition at 1 µM of 14%.
`O=C(c1cocn1)[C@]12Cc3cnn(-c4ccc(F)cc4)c3C=C1CCN(S(=O)(=O)c1ccc(C(F)(F)F)cc1)C2`: the pKi was 7.20 at Glucocorticoid receptor [1] and 9.80 at Glucocorticoid receptor [2].
Take `O=C(c1cncs1)[C@]12Cc3cnn(-c4ccc(F)cc4)c3C=C1CCN(S(=O)(=O)c1ccc(C(F)(F)F)cc1)C2`: the pKi on Glucocorticoid receptor [1] was 6.59; at Glucocorticoid receptor [2], 9.48.
Turning to `O=C(c1nccs1)[C@]12Cc3cnn(-c4ccc(F)cc4)c3C=C1CCN(S(=O)(=O)c1ccc(C(F)(F)F)cc1)C2`, the pKi was 7.74 on Glucocorticoid receptor [1] and 9.64 at Glucocorticoid receptor [2].
For the compound `CC#C[C@]1(O)CC[C@H]2[C@@H]3CCC4=CC(=O)CCC4=C3[C@@H](c3ccc(N(C)C)cc3)C[C@@]21C`, the outcome with Rattus norvegicus [7] and with Rattus norvegicus [8] was Active.
Turning to `N#Cc1cccc(S(=O)(=O)N2CCC3=Cc4c(cnn4-c4ccc(F)cc4)C[C@]3(C(=O)c3ccccn3)C2)c1`, the pKi was 7.82 on Glucocorticoid receptor [1] and 9.85 at Glucocorticoid receptor [2]. At hERG (KCNH2) [5], this compound displayed an inhibition at 10 µM of 42%. Further, 1 µM produced 27% inhibition on hERG (KCNH2) [6].
As to `O=C(c1cccnc1)[C@]12Cc3cnn(-c4ccc(F)cc4)c3C=C1CCN(S(=O)(=O)c1ccc(C(F)(F)F)cc1)C2`, the pKi is 6.82 at Glucocorticoid receptor [1] and 9.08 at Glucocorticoid receptor [2].
With `O=C(c1ncc[nH]1)[C@]12Cc3cnn(-c4ccc(F)cc4)c3C=C1CCN(S(=O)(=O)c1ccc(C(F)(F)F)cc1)C2`, the pKi on Glucocorticoid receptor [1] is 7.28; on Glucocorticoid receptor [2], 9.33.
On to `Cc1ccccc1S(=O)(=O)N1CCC2=Cc3c(cnn3-c3ccc(F)cc3)C[C@]2(C(=O)c2ccccn2)C1`, for which the pKi is 7.73 at Glucocorticoid receptor [1] and 9.68 at Glucocorticoid receptor [2]. In addition, the inhibition at 10 µM at hERG (KCNH2) [5] came out at 45%. Besides, the inhibition at 1 µM against hERG (KCNH2) [6] was 26%.
As to `COc1cccc(S(=O)(=O)N2CCC3=Cc4c(cnn4-c4ccc(F)cc4)C[C@]3(C(=O)c3ccccn3)C2)c1`, the pKi at Glucocorticoid receptor [1] was 7.94; at Glucocorticoid receptor [2] it was 9.72. The compound further registered an inhibition at 10 µM against hERG (KCNH2) [5] of 36%. Moreover, in [9], the pIC50 is less than 4.72. On hERG (KCNH2) [6], this compound showed an inhibition at 1 µM of 24%.
For `O=C(c1ccccn1)[C@]12Cc3cnn(-c4ccc(F)cc4)c3C=C1CCN(S(=O)(=O)c1ccc(C(F)(F)F)c(F)c1)C2`, the figures for the negative logarithm of the Ki (pKi) on Glucocorticoid receptor [1] and at Glucocorticoid receptor [2] were 7.96 and 9.54, respectively. In [3], this compound registered a clearance of 28.7 mL/min/kg. In series [4], the peak level (Cmax) was 322 ng/mL. This compound also returned an inhibition at 10 µM against hERG (KCNH2) [5] of 17%. On hERG (KCNH2) [6], this compound displayed an inhibition at 1 µM of 8%.
With `O=C(c1ccccn1)[C@]12Cc3cnn(-c4ccc(F)cc4)c3C=C1CCN(S(=O)(=O)c1ccc(F)cc1)C2`, the negative logarithm of the Ki (pKi) is 7.80 at Glucocorticoid receptor [1] and 9.89 on Glucocorticoid receptor [2].
In the case of `CCOC[C@]12Cc3cnn(-c4ccc(F)cc4)c3C=C1CCN(S(=O)(=O)c1ccc(C(F)(F)F)cc1)C2`, in the series on Rattus norvegicus [10], the outcome was Active.
On to `O=C(c1ccccn1)[C@]12Cc3cnn(-c4ccc(F)cc4)c3C=C1CCN(S(=O)(=O)c1ccc(F)c(F)c1)C2`, for which the pKi at Glucocorticoid receptor [1] was 8.12; on Glucocorticoid receptor [2] it was 9.66. Besides, in [3], the clearance came to 44 mL/min/kg. In [4], this compound came in with a Cmax of 398 ng/mL. For the same compound, on hERG (KCNH2) [5], the inhibition at 10 µM came out at 35%. This compound also had an inhibition at 1 µM against hERG (KCNH2) [6] of 10%.
As for `O=C(c1ccco1)[C@]12Cc3cnn(-c4ccc(F)cc4)c3C=C1CCN(S(=O)(=O)c1ccc(C(F)(F)F)cc1)C2`, the results for the pKi on Glucocorticoid receptor [1] and at Glucocorticoid receptor [2] were 7.51 and 9.77, respectively.
Take `O=C(c1cnccn1)[C@]12Cc3cnn(-c4ccc(F)cc4)c3C=C1CCN(S(=O)(=O)c1ccc(C(F)(F)F)cc1)C2`: the negative-log Ki (pKi) at Glucocorticoid receptor [1] is 7.01; at Glucocorticoid receptor [2] it was 9.68.
